Results taken from ChEMBL document CHEMBL3244004, “Potential antitumor agents. 27. Quantitative structure--antileukemic (L1210) activity relationships for the omega-[4-(9-acridinylamino)phenyl]alkanoic acids” (J Med Chem, 1978).
Active and inactive are the calls of the source. No cut-off for these calls is given here.

Columns and labels:
[1] = Logarithmic function of the retardation factor value of compound by reverse phase chromatography analysis; type: physicochemical
Method in brief: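 Lipophilic-hydrophilic balance read by reversed-phase TLC, using a system described in an earlier report. R_m is calculated as log(1/R_f − 1). Each quoted figure is the mean of at least three determinations.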

Mus musculus = test: Toxicity in ip dosed C3H/DBA2F1 hybrid mouse allografted with mouse L1210 cells administered for 5 days measured up to 8 days; type: organism-based; details: in vivo
Method in brief: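 C3H/DBA2 F1 hybrid mice (18.5–22.5 g) bearing ip 10^5 L1210 cells were dosed ip once daily for 5 days, starting 24 h after inoculation, at 0.2 mL per dose. Doses were spaced 0.05 log units apart. Deaths before day 8 were taken as drug toxicity, and the dose lethal to 10% of animals (LD10) was derived.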

L1210 = test: Antitumor activity against mouse L1210 cells allografted in C3H/DBA2F1 hybrid mouse assessed as maximum increase of host life span administered as ip for 5 days relative to control; type: functional
Method in brief: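 Mice (C3H/DBA2 F1 hybrid, 18.5–22.5 g; six per dose level) were inoculated ip with 10^5 L1210 cells. Ip treatment ran once daily on days 1–5, starting 24 h after inoculation, in 0.2 mL per dose. Doses were spaced 0.09 log units apart. ILS = T/C% − 100, significant if above 25%. Significant ILS values were regressed on log dose, and ILSmax was read at the LD10.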

SMILES	Rm [1]	LD10 (Mus musculus)	ILSmax (L1210)	log(ILSmax) (L1210)
NC(=O)CCc1ccc(Nc2c3ccccc3nc3ccccc23)cc1	-0.17	75 mg/kg	84%	1.92
CS(=O)(=O)O.NC(=O)CCCCCCCc1ccc(Nc2c3ccccc3nc3ccccc23)cc1	0.68	120 mg/kg	53%	1.72
CN(C)C(=O)CCCc1ccc(Nc2c3ccccc3nc3ccccc23)cc1.Cl	0.68	52 mg/kg		<1.3
Cl.O=C(O)CCCCCCCCc1ccc(Nc2c3ccccc3nc3ccccc23)cc1	0.85	100 mg/kg	72%	1.86
O=C(O)CCCCc1ccc(Nc2c3ccccc3nc3ccccc23)cc1	0.64	125 mg/kg	187%	2.27
CC(=O)Nc1ccc2c(Nc3ccc(CCCCCC(=O)O)cc3)c3ccccc3nc2c1.Cl	0.54	> 500 mg/kg	inactive	
CS(=O)(=O)O.NC(=O)Cc1ccc(Nc2c3ccccc3nc3ccccc23)cc1	-0.33	55 mg/kg	64%	1.81
CNc1ccc2c(Nc3ccc(CCCC(=O)O)cc3)c3ccccc3nc2c1.Cl	0.67	400 mg/kg	35%	1.54
CCCCCS(=O)(=O)Nc1ccc(Nc2c3ccccc3nc3ccccc23)cc1.Cl	0.66	70 mg/kg	55%	
CCS(=O)(=O)Nc1ccc(Nc2c3ccccc3nc3cc(NC(C)=O)ccc23)cc1	0.1	28 mg/kg	115%	2.06
O=C(O)c1ccc(Nc2c3ccccc3nc3ccccc23)cc1	0.27	72 mg/kg	130%	2.11
CS(=O)(=O)O.NC(=O)CCCCCCCCc1ccc(Nc2c3ccccc3nc3ccccc23)cc1	0.77	60 mg/kg	25%	1.4
Cc1cccc2c(Nc3ccc(CC(=O)O)cc3)c3ccccc3nc12	0.3	95 mg/kg	80%	1.9
CNc1ccc2c(Nc3ccc(NS(C)(=O)=O)cc3OC)c3ccccc3nc2c1.Cl	0.17	1.3 mg/kg	94%	1.97
Cl.O=C(O)CCCCCCCc1ccc(Nc2c3ccccc3nc3ccccc23)cc1	0.82	95 mg/kg	75%	1.88
CC(=O)Nc1ccc2c(Nc3ccc(C(=O)O)cc3)c3ccccc3nc2c1.Cl	0.15	> 500 mg/kg	inactive	
Cc1cccc2c(Nc3ccc(CCC(=O)O)cc3)c3ccccc3nc12	0.46	32 mg/kg	124%	2.09
CS(=O)(=O)Nc1ccc(Nc2c3ccccc3nc3ccccc23)cc1	0	66 mg/kg	131%	
Cl.NS(=O)(=O)Cc1ccc(Nc2c3ccccc3nc3ccccc23)cc1	-0.36	62 mg/kg	53%	1.72
CC(=O)Nc1ccc2c(Nc3ccc(NS(C)(=O)=O)cc3)c3ccccc3nc2c1	-0.12	19 mg/kg	145%	
NS(=O)(=O)c1ccc(Nc2c3ccccc3nc3ccccc23)cc1	-0.57	> 500 mg/kg	inactive	

SMILES	Rm [1]	LD10 (Mus musculus)	ILSmax (L1210)	log(ILSmax) (L1210)
CC(=O)Nc1ccc2c(=Nc3ccc(CCC(=O)O)cc3)c3ccccc3[nH]c2c1.Cl	0.27	145 mg/kg		<1.3
CCCCCCS(=O)(=O)Nc1ccc(Nc2c3ccccc3nc3cc(NC(C)=O)ccc23)cc1	0.7	21 mg/kg	43%	1.63
CCCS(=O)(=O)Nc1ccc(Nc2c3ccccc3nc3ccccc23)cc1	0.43	350 mg/kg	82%	
CCCCS(=O)(=O)Nc1ccc(Nc2c3ccccc3nc3cc(NC(C)=O)ccc23)cc1	0.46	39 mg/kg	84%	1.92
CCc1cccc2c(Nc3ccc(CC(=O)O)cc3)c3ccccc3nc12	0.52	200 mg/kg	200%	2.3
CCCS(=O)(=O)Nc1ccc(Nc2c3ccccc3nc3cc(NC(C)=O)ccc23)cc1	0.3	33 mg/kg	115%	2.06
Cl.O=S(=O)(Cc1ccc(Nc2c3ccccc3nc3ccccc23)cc1)Nc1ccccn1	-0.04	370 mg/kg	99%	2
Cl.O=C(O)CCc1ccc(Nc2c3ccccc3nc3ccccc23)cc1	0.44	125 mg/kg	163%	2.21
CNc1ccc2c(Nc3ccc(NS(C)(=O)=O)cc3)c3ccccc3nc2c1.Cl	-0.01	7 mg/kg	103%	2.01
NC(=O)CCCc1ccc(Nc2c3ccccc3nc3ccccc23)cc1	0.09	85 mg/kg	122%	2.09
Cl.O=C(O)CCCCCCCCCc1ccc(Nc2c3ccccc3nc3ccccc23)cc1	0.86	75 mg/kg	75%	1.88
CCc1cccc2c(Nc3ccc(CCC(=O)O)cc3)c3ccccc3nc12.Cl	0.66	200 mg/kg	130%	2.11
Cl.O=C(O)CCCCCc1ccc(Nc2c3ccccc3nc3ccccc23)cc1	0.75	150 mg/kg	200%	2.3
NS(=O)(=O)CCc1ccc(Nc2c3ccccc3nc3ccccc23)cc1	-0.2	80 mg/kg	68%	1.83
CS(=O)(=O)O.NC(=O)CCCCCc1ccc(Nc2c3ccccc3nc3ccccc23)cc1	0.41	125 mg/kg	97%	1.99
CS(=O)(=O)O.NC(=O)CCCCc1ccc(Nc2c3ccccc3nc3ccccc23)cc1	0.25	110 mg/kg	82%	1.91
O=C(O)Cc1ccc(Nc2c3ccccc3nc3ccccc23)cc1	0.23	450 mg/kg	22%	1.34
CCCCCCS(=O)(=O)Nc1ccc(Nc2c3ccccc3nc3ccccc23)cc1.Cl	0.75	120 mg/kg	35%	
CCS(=O)(=O)Nc1ccc(Nc2c3ccccc3nc3ccccc23)cc1	0.25	330 mg/kg	98%	
NC(=O)c1ccc(Nc2c3ccccc3nc3ccccc23)cc1	-0.25	182 mg/kg		<1.3
